# Compound activity (PubChem BioAssay)
# In the library only some 0.79% were active in any assay of this set; here they are far more common.
# mIAP act: activators of mouse IAP, primary screen, biochemical, luminescence, uHTS | intestinal alkaline phosphatase [Mus musculus] | activation factor at 10 µM | 0.24% of 330,000 active | muIAP, CDP-Star luminescence, 30 min; active compounds read high; 1 = vehicle-only enzyme signal, 0 = enzyme-free wells;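 active means activation factor of at least 2 at 20 µM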
#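 Assay system: mouse IAP enzyme; reagent: chemiluminescent substrate CDP-Star; dosing: test compounds delivered from DMSO solution; schedule: 30 min at room temperature; measured by: luminescence from enzymatic CDP-Star hydrolysis; controls: DMSO-only wells and no-enzyme negative control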
# bIAP inh: bovine intestinal alkaline phosphatase inhibitors, primary screen, selectivity assay for TNAP inhibitor project, biochemical, bovine IAP, CDP-star luminescence | alkaline phosphatase, intestinal [Bos taurus] | purified bovine IAP, 30 min | inhibition, % at 20 µM | 190,000 tested, under 10 active | AID 1019, 2008;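 active means over 50% inhibition of intestinal alkaline phosphatase at 20 µM in the single-dose screen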
#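 Incubation: 30 min reaction at room temperature / Material: purified bovine intestinal alkaline phosphatase (IAP) enzyme / Input: enzyme at 1/65,000,000 dilution / Dosing: 20 µM single dose / Signal: CDP-star luminescence signal / Reagent: CDP-star chemiluminescent phosphatase substrate, 30 µM final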
# mIAP inh: inhibitors of mouse IAP, primary screen, biochemical, luminescence, uHTS. 0.2% of 330,000 active. inhibition, % at 10 µM. purified mouse IAP, CDP-Star luminescence, 30 min. intestinal alkaline phosphatase [Mus musculus]. AID 2806, 2010;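 active means inhibition of at least 40% at 10 µM in the primary screen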
# hIAP block: human IAP inhibitors, primary screen, biochemical, luminescence, uHTS. Intestinal-type alkaline phosphatase (Homo sapiens), P09923. purified IAP, CDP-Star luminescence, 30 min. inhibition, % at 10 µM. 0.12% of 330,000 active;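 active means inhibition reaching a set limit with compound at 10 µM in the primary screen, cut at about 35% in these data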
# Target sequence (P09923 whole entry, looked up): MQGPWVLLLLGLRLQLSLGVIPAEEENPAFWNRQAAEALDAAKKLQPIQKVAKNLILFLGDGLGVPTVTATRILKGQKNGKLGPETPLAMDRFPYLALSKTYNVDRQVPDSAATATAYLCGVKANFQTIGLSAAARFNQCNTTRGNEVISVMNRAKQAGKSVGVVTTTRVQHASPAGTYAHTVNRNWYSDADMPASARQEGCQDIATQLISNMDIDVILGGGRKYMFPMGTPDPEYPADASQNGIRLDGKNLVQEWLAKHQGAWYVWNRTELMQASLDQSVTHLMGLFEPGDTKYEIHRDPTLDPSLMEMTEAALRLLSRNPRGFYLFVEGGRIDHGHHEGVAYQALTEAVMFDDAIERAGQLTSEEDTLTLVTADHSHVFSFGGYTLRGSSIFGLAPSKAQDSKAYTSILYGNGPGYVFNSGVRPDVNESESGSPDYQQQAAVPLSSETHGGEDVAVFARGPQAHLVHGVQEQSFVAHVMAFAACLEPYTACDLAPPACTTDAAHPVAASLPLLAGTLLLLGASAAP
# hIAP activ: human IAP activators, primary screen, biochemical, luminescence, uHTS. 0.16% of 330,000 active. purified human IAP, CDP-Star luminescence, 30 min; active compounds read high; 1 = vehicle-only enzyme, 0 = enzyme-free background. activation factor at 10 µM. Intestinal-type alkaline phosphatase (Homo sapiens), P09923;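 active means activation factor of the enzyme at least 2-fold when tested at 20 µM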
# bIAP act: bovine intestinal alkaline phosphatase activators, primary screen, biochemical, bovine IAP, CDP-star luminescence; 0.17% of 200,000 active; AID 1016, 2008; activation factor at 20 µM; alkaline phosphatase, intestinal [Bos taurus]; purified bovine IAP, 30 min; active compounds read high; fold of DMSO-control signal, blank-subtracted;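 active means activation factor of 2 or more at 20 µM, a signal rise over negative controls twice the positive control's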
# Numbers stand for hits; i = inactive; nt = no result shown.
SMILES,mIAP act,bIAP inh,mIAP inh,hIAP block,hIAP activ,bIAP act
CCCCC(CC)CNC(=O)C(Cc1ccccc1)NS(=O)(=O)c1ccc2c(c1)CCC(=O)N2 (configuration not stated),2.2,i,i,i,i,i
Clc1ccc2oc3c(Cl)ncnc3c2c1,i,i,i,i,i,i
N#CCc1ccc(NC(=O)Nc2cccc(Cl)c2)cc1,2.8,i,i,i,i,i
COc1cc(/C=C2\CC/C(=C\c3cc(OC)c(O)c(OC)c3)C2=O)cc(OC)c1O,i,nt,55.6,i,i,i
CCOC(=O)c1ccc(NC(=S)NCCC2=CCCCC2)cc1,2.6,i,i,i,i,i
COC(=O)c1ccc(NC(=S)NC2CCCCC2C)cc1 (configuration not stated),2.6,i,i,i,i,i
Cc1ccccc1Cn1nc(C)c(NC(=O)C2c3ccccc3Oc3ccccc32)c1C,4.5,i,i,i,i,i
Cc1ccc(N2CCN(C(=O)CCc3nc4ccccc4[nH]3)CC2)c(C)c1,i,i,i,i,i,2.7
Cc1cc(OCC(=O)Nc2cccc(S(=O)(=O)N3CCCCC3)c2)ccc1Cl,3.07,nt,i,i,i,nt
CC(C)OC(=O)CSc1nc(Cc2cccs2)nc2ccccc12,i,i,i,i,i,i
CCc1ccc(C2C(C#N)=C(N)SC(N)=C2C#N)s1,i,i,i,i,i,i
Cc1cc(C(=O)Nc2ccc3c(c2)CCC3)ccc1[N+](=O)[O-],i,nt,i,i,i,nt
Cc1ccc(C)c(CN2CCC(CNC(=O)Nc3ccc(Br)cc3F)CC2)c1,3.2,nt,i,i,i,nt
CC1CCN(C(C(=O)Nc2ccc3c(c2)OCO3)c2ccccc2)CC1 (configuration not stated),i,i,i,i,i,2.7
CC(=O)Nc1cccc(NC(=O)Nc2ccc(C)c(Cl)c2)c1,2.11,i,i,i,i,i
COC(=O)c1cc(NC(=O)Nc2ccccc2)ccc1Cl,2.5,i,i,i,i,i
O=S(=O)(c1ccc(NC(=S)NCCC(c2ccccc2)c2ccccc2)cc1)N1CCOCC1,2.1,i,i,i,i,i
CC(C)Oc1ccc(C(=O)NCCCNC(=O)c2cccnc2)cc1,i,nt,i,i,i,nt
NC(=S)NN=C1c2cc(OCCN3CCOCC3)ccc2-c2ccc(OCCN3CCOCC3)cc21,i,nt,i,i,i,nt
CC1CC(C)(C)NCCNC(C)CC(C)(C)NCCN1 (configuration not stated),i,i,i,i,i,2.8
CCOC(=O)C1(CC2CCCCO2)CCN(C(=O)Nc2cccc(SC)c2)CC1 (configuration not stated),2.4,i,i,i,i,i
O=C1CCCc2ccccc2N1,i,i,i,i,i,i
COc1ccc(/C=N/NC(=O)c2ccc[nH]2)cc1,i,nt,i,i,i,nt
N#CCc1ccccc1C(=O)OCC(=O)N(Cc1ccccc1)Cc1ccccc1,i,nt,i,i,i,nt
CC(NC(=S)Nc1cccc(C(F)(F)F)c1)C(C)(C)C (configuration not stated),3.7,i,i,i,i,i
SMILES,mIAP act,bIAP inh,mIAP inh,hIAP block,hIAP activ,bIAP act
FC(F)(F)c1cccc(NC(=S)NCc2ccc(Cl)cc2)c1,2.7,i,i,i,i,i
Cc1ccc(N/C(N)=N/c2nc(CSc3nnc(C)s3)cc(=O)[nH]2)c(C)c1,i,i,i,i,i,2.1
COc1ccc(NC(=O)Nc2cccc3c2O[C@H](CN(C)Cc2ccc(-c4ccccc4)cc2)[C@@H](C)CN([C@H](C)CO)C3=O)cc1,i,nt,i,i,i,nt
CN(CCc1ccccc1)C1CCCN(S(=O)(=O)CC(F)(F)F)C1 (configuration not stated),i,nt,i,i,i,nt
CCOc1ccccc1-n1nnnc1SCC(=O)N1CCCC1=O,i,nt,i,i,i,nt
CN(CCc1cnn(C)c1)C(=O)C1CCC(=O)N(CC2CCCCC2)C1 (configuration not stated),i,nt,i,i,i,nt
COc1ccc(CNC(=S)NC(C)CCc2ccccc2)cc1 (configuration not stated),2.4,i,i,i,i,i
COc1ccc(CNC(=S)Nc2ccccc2)cc1Cl,i,nt,i,i,i,nt
CC(=O)Nc1cccc(OCCCNS(=O)(=O)c2ccc(F)cc2)c1,i,nt,i,i,i,nt
N#Cc1c(Cl)cccc1N1CCC(C(N)=O)CC1,i,nt,i,i,i,nt
CC(C)COc1ccc(CSCCNC(=S)Nc2ccccc2)cc1,2.4,i,i,i,i,i
COc1ccc(-c2cc(NCc3ccccn3)n3ncnc3n2)cc1,i,i,i,i,i,7.4
Cc1ccc(NC(=O)C2CCN(S(=O)(=O)c3ccc(N4CCCC4=O)cc3)CC2)cc1Cl,2.6,nt,i,i,i,nt
COc1cc(CNCCO)ccc1OCCc1ccccc1,i,nt,i,i,i,nt
Cn1cc(NC(=O)Nc2ccc(C(F)(F)F)cc2)c(C(F)(F)F)n1,2.9,nt,i,i,i,nt
CC(=O)CSc1nc2ccccc2s1,i,i,i,i,i,i
Cc1cccc(OCC(=O)Nc2ncn[nH]2)c1C,i,nt,i,i,2,nt
O=C(CSc1ccc(-c2ccco2)nn1)Nc1ccc(F)cc1F,i,nt,i,i,i,nt
COC(=O)c1ccc(NC(=S)NC2CC3CCC2C3)cc1 (configuration not stated),3,i,i,i,i,i
CC(C)(C)OC(=O)NCCCC[C@H](NC(=O)c1nc[nH]c1C(=O)NCc1ccccc1)C(=O)OC(C)(C)C,i,i,i,i,i,i
C=CC[n+]1c(/C=C/c2ccc(OC(C)=O)c(OC)c2)ccc2ccccc21,i,nt,i,i,i,nt
O=C(CNC(=S)NC(=O)c1cccs1)c1ccccc1,i,i,i,i,i,i
COc1ccc(NC(=O)Nc2cccc(OC)c2)cc1,i,nt,i,i,i,nt
COc1ccccc1CCC(=O)OCC(=O)NC1CC1,i,nt,i,i,i,nt
Fc1cc(NC(=S)NCc2ccc(CNC(=S)Nc3ccc(Cl)c(F)c3)cc2)ccc1Cl,2.1,nt,i,i,i,nt
SMILES,mIAP act,bIAP inh,mIAP inh,hIAP block,hIAP activ,bIAP act
O=S(=O)(c1ccccc1F)N1CCc2ccccc2C1,i,nt,i,i,i,nt
CCOC(=O)C1=C(CN2CCN(C(=O)c3ccco3)CC2)NC(=O)NC1c1ccc(OC)cc1 (configuration not stated),i,nt,i,i,i,nt
Cc1ccc(-n2cc(CN(C)Cc3ncc[nH]3)c(-c3cccc(C)c3)n2)cc1,i,i,i,i,i,3.5
O=S(=O)(NC(=NC1CCCCC1)c1ccccc1F)c1ccccc1,i,nt,i,i,i,nt
COc1cc(NC(=O)C(Cc2ccccc2)n2cccc2)cc(OC)c1 (configuration not stated),2.1,nt,i,i,i,nt
COC(=O)c1ccc(NC(=S)NC2CCc3ccccc32)cc1 (configuration not stated),2.9,i,i,i,i,i
COc1ccc(C(=O)N/C(=C\c2ccco2)C(=O)NCCCn2ccnc2)cc1,i,i,i,i,i,i
